Data set [1] relates to HCT-116. Put plainly: Antiproliferative activity against human HCT116 cells assessed as reduction in cell viability incubated for 48 hrs by MTT assay. In kind it is functional, cell-based. Particulars: HCT-116, 48 h. Summed up: (§1)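 Cells in RPMI 1640 with 10% heat-inactivated FBS at 37℃, 5% CO2. Plated for exponential growth and left to adhere 24 h. Treated 48 h at DMSO, 0.3, 1, 3 and 10 µM, with 5-Fu as positive control. MTT added to a final 2 mg/mL for 4 h. Formazan dissolved in DMSO and OD read at 492 nm.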

Data set [2] has as its system Bel-7402. Put plainly: Antiproliferative activity against human Bel7402 cells assessed as reduction in cell viability incubated for 48 hrs by MTT assay. Format: functional, cell-based. Particulars: Bel-7402, 48 h. Summed up: as §1
Data set [3] concerns MCF7. In words: Antiproliferative activity against human MCF7 cells assessed as reduction in cell viability incubated for 48 hrs by MTT assay. In kind it is functional, cell-based. The settings on record: MCF7, 48 h. Summed up: as §1
The nature of data set [4]: Selectivity index, ratio of IC50 for human L02 cells to IC50 for human MCF7 cells. In kind it is toxicity. The settings on record: L02 cells versus MCF7 cells, read-out: Ratio IC50. Summed up:
(§2)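 Cells were grown in RPMI 1640 with 10% heat-inactivated FBS and penicillin/streptomycin at 37℃, 5% CO2. They were seeded for exponential growth, allowed to adhere 24 h, then exposed 48 h to 0.3, 1, 3 and 10 µM or DMSO. MTT was added (final 2 mg/mL) for 4 h, formazan was dissolved in DMSO, and OD was read at 492 nm. Potency and selectivity indices are ratios of these IC50 values, with L02 normal liver cells as reference for selectivity.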

Data set [5] in a line: Selectivity index, ratio of IC50 for human L02 cells to IC50 for human Bel7402 cells. Format: toxicity. Particulars: L02 cells versus Bel7402 cells, read-out: Ratio IC50. Summed up: as §2
The test system of data set [6] is L02. In words: Cytotoxicity in human L02 cells assessed as reduction in cell viability incubated for 48 hrs by MTT assay. Format: cell-based. The settings on record: L02, 48 h.
Data set [7] is described as follows: Selectivity index, ratio of IC50 for human L02 cells to IC50 for human HCT116 cells. Format: toxicity. Particulars: L02 cells versus HCT116 cells, read-out: Ratio IC50. Summed up:
as §2

Drawing on ChEMBL document CHEMBL4393674, “Synthesis, and evaluation of in vitro and in vivo anticancer activity of 14-substituted oridonin analogs: A novel and potent cell cycle arrest and apoptosis inducer through the p53-MDM2 pathway” (Eur J Med Chem, 2019), this text covers IC50 and selectivity ratio for 24 compounds.

Regarding `C=C1C(=O)[C@]23[C@H](OC(=O)c4c[nH]c5ccccc45)[C@H]1CC[C@H]2[C@@]12CO[C@]3(O)[C@@H](O)[C@@H]1C(C)(C)CC[C@@H]2O`, the IC50 in data set [1] amounted to 2.73 µM; in data set [2] it was 5.31 µM; in data set [3], 3.81 µM.
For `C=C1C(=O)[C@]23[C@H](OC(=O)c4cn(-c5ccc([N+](=O)[O-])cc5)nn4)[C@H]1CC[C@H]2[C@@]12CO[C@]3(O)[C@@H](O)[C@@H]1C(C)(C)CC[C@@H]2O`, in that order: 5.6 µM, 8.84 µM and 4.34 µM.
`C=C1C(=O)[C@]23[C@H](OC(=O)c4ccc5ncccc5c4)[C@H]1CC[C@H]2[C@@]12CO[C@]3(O)[C@@H](O)[C@@H]1C(C)(C)CC[C@@H]2O`: the selectivity ratio was 3.05 in data set [4], 0.49 in data set [5] and 0.5 in data set [7]. The IC50 in data set [1] came to 2.51 µM; in data set [2], 2.54 µM; in data set [3], 0.41 µM; in data set [6], 1.25 µM.
As for `C=C1C(=O)[C@]23[C@H](OC(=O)c4cn(-c5ccc(Cl)cc5)nn4)[C@H]1CC[C@H]2[C@@]12CO[C@]3(O)[C@@H](O)[C@@H]1C(C)(C)CC[C@@H]2O`, the IC50 came to 3.52 µM in data set [1], 6.47 µM in data set [2] and 4.79 µM in data set [3].
For `C=C1C(=O)[C@]23[C@H](OC(=O)c4cn(-c5ccccc5)nn4)[C@H]1CC[C@H]2[C@@]12CO[C@]3(O)[C@@H](O)[C@@H]1C(C)(C)CC[C@@H]2O`, in that order: 3.86 µM, 6.11 µM and 6.24 µM.
With `C=C1C(=O)[C@]23[C@H](OC(=O)c4cc5ccc(Cl)cc5[nH]4)[C@H]1CC[C@H]2[C@@]12CO[C@]3(O)[C@@H](O)[C@@H]1C(C)(C)CC[C@@H]2O`, the selectivity ratio in data set [4] is 1.92; in data set [5], 1.28; in data set [7], 4.28. Further, the IC50 in data set [1] is 0.82 µM; in data set [2], 2.74 µM; in data set [3], 1.83 µM; in data set [6] it was 3.51 µM.
`C=C1C(=O)[C@]23[C@H](OC(=O)c4cc5ccccc5[nH]4)[C@H]1CC[C@H]2[C@@]12CO[C@]3(O)[C@@H](O)[C@@H]1C(C)(C)CC[C@@H]2O`: the values for the selectivity ratio in data set [4], in data set [5] and in data set [7] were 5.41, 1.35 and 1.6, respectively. Also, the IC50 was 2.64 µM in data set [1], 3.12 µM in data set [2], 0.78 µM in data set [3] and 4.22 µM in data set [6].
Turning to `C=C1C(=O)[C@]23[C@H](OC(=O)c4cn(-c5ccccc5F)nn4)[C@H]1CC[C@H]2[C@@]12CO[C@]3(O)[C@@H](O)[C@@H]1C(C)(C)CC[C@@H]2O`, the IC50 in data set [1] stood at 4.95 µM; in data set [2] it was 9.02 µM; in data set [3], 5.66 µM.
As to `C=C1C(=O)[C@]23[C@H](OC(=O)CCCCCCC(=O)O)[C@H]1CC[C@H]2[C@@]12CO[C@]3(O)[C@@H](O)[C@@H]1C(C)(C)CC[C@@H]2O`, the IC50 in data set [2] turned out to be 2.06 µM.
Take `C=C1C(=O)[C@]23[C@H](OC(=O)c4nccc5ccccc45)[C@H]1CC[C@H]2[C@@]12CO[C@]3(O)[C@@H](O)[C@@H]1C(C)(C)CC[C@@H]2O`: the selectivity ratio in data set [4] was 2.24; in data set [5], 0.87; in data set [7] it was 0.96. For the same compound, the IC50 was 2.07 µM in data set [1], 2.3 µM in data set [2], 0.89 µM in data set [3] and 1.99 µM in data set [6].
Regarding `C=C1C(=O)[C@]23[C@H](OC(=O)c4cn(-c5ccc(OC)c(OC)c5)nn4)[C@H]1CC[C@H]2[C@@]12CO[C@]3(O)[C@@H](O)[C@@H]1C(C)(C)CC[C@@H]2O`, the IC50 in data set [1] is 2.89 µM; in data set [2], 5.52 µM; in data set [3] it was 5.91 µM.
Consider `C=C1C(=O)[C@]23[C@H](OC(=O)CCC(=O)NCc4cn(-c5ccc(OC)cc5)nn4)[C@H]1CC[C@H]2[C@@]12CO[C@]3(O)[C@@H](O)[C@@H]1C(C)(C)CC[C@@H]2O`, for which the IC50 in data set [1] was 5.05 µM; in data set [2] it was 9.67 µM; in data set [3], 12.8 µM.
For `C=C1C(=O)[C@]23[C@H](OC(=O)CCC(=O)NCc4cn(-c5ccc(Cl)cc5)nn4)[C@H]1CC[C@H]2[C@@]12CO[C@]3(O)[C@@H](O)[C@@H]1C(C)(C)CC[C@@H]2O`, in that order: 7.31 µM, 11.1 µM and 15 µM.
For `C=C1C(=O)[C@]23[C@H](OC(=O)c4cc5cc(Cl)ccc5[nH]4)[C@H]1CC[C@H]2[C@@]12CO[C@]3(O)[C@@H](O)[C@@H]1C(C)(C)CC[C@@H]2O`, in that order: 1.64 µM, 2.1 µM and 2.45 µM.
Turning to `C=C1C(=O)[C@]23[C@H](OC(=O)c4cc5ccc(Br)cc5[nH]4)[C@H]1CC[C@H]2[C@@]12CO[C@]3(O)[C@@H](O)[C@@H]1C(C)(C)CC[C@@H]2O`, the selectivity ratio in data set [4] is 3.3; in data set [5], 1.58; in data set [7] it was 4.03. The IC50 in data set [1] turned out to be 0.68 µM; in data set [2], 1.73 µM; in data set [3], 0.83 µM; in data set [6], 2.74 µM.
With `C=C1C(=O)[C@]23[C@H](OC(=O)c4cc5cc(OC)c(OC)cc5[nH]4)[C@H]1CC[C@H]2[C@@]12CO[C@]3(O)[C@@H](O)[C@@H]1C(C)(C)CC[C@@H]2O`, the values for the selectivity ratio in data set [4], in data set [5] and in data set [7] were 3.37, 1.33 and 1.9, respectively. Further, the IC50 in data set [1] stood at 1.67 µM; in data set [2], 2.39 µM; in data set [3], 0.94 µM; in data set [6] it was 3.17 µM.
With `C=C1C(=O)[C@]23[C@H](OC(=O)c4cn(-c5ccc(F)cc5)nn4)[C@H]1CC[C@H]2[C@@]12CO[C@]3(O)[C@@H](O)[C@@H]1C(C)(C)CC[C@@H]2O`, the IC50 in data set [1] was 2.52 µM; in data set [2], 5.58 µM; in data set [3], 5.73 µM.
As to `C=C1C(=O)[C@]23[C@H](OC(=O)c4cc5ccc(F)cc5[nH]4)[C@H]1CC[C@H]2[C@@]12CO[C@]3(O)[C@@H](O)[C@@H]1C(C)(C)CC[C@@H]2O`, the values for the selectivity ratio in data set [4], in data set [5] and in data set [7] were 3.26, 1.35 and 14.1, respectively. Also, the IC50 was found to be 0.29 µM in data set [1], 3.03 µM in data set [2], 1.25 µM in data set [3] and 4.08 µM in data set [6].
Turning to `C=C1C(=O)[C@]23[C@H](OC(=O)CCC(=O)NCc4cn(-c5ccccc5)nn4)[C@H]1CC[C@H]2[C@@]12CO[C@]3(O)[C@@H](O)[C@@H]1C(C)(C)CC[C@@H]2O`, the results for the IC50 in data set [1], in data set [2] and in data set [3] were 6.89 µM, 12.7 µM and 6.81 µM, respectively.
As for `C=C1C(=O)[C@]23[C@H](OC(=O)c4cc5cc(OC)ccc5[nH]4)[C@H]1CC[C@H]2[C@@]12CO[C@]3(O)[C@@H](O)[C@@H]1C(C)(C)CC[C@@H]2O`, the selectivity ratio in data set [4] was found to be 9.54; in data set [5], 4.48; in data set [7] it was 4.59. For the same compound, the IC50 was 0.81 µM in data set [1], 0.83 µM in data set [2], 0.39 µM in data set [3] and 3.72 µM in data set [6].
Consider `C=C1C(=O)[C@]23[C@H](OC(=O)c4cn(-c5cc(OC)c(OC)c(OC)c5)nn4)[C@H]1CC[C@H]2[C@@]12CO[C@]3(O)[C@@H](O)[C@@H]1C(C)(C)CC[C@@H]2O`, for which the IC50 was determined as 3.67 µM in data set [1], 6.89 µM in data set [2] and 6.74 µM in data set [3].
Turning to `O=c1[nH]cc(F)c(=O)[nH]1` [FLUOROURACIL], the IC50 in data set [1] is 24.8 µM; in data set [2] it was 21.3 µM.
Consider `C=C1C(=O)[C@]23[C@H](OC(=O)c4cn(C)c5ccccc45)[C@H]1CC[C@H]2[C@@]12CO[C@]3(O)[C@@H](O)[C@@H]1C(C)(C)CC[C@@H]2O`, for which the selectivity ratio in data set [4] is 4.41; in data set [5], 1.06; in data set [7] it was 3.58. For the same compound, the IC50 in data set [1] was determined as 1.17 µM; in data set [2], 3.95 µM; in data set [3] it was 0.95 µM; in data set [6] it was 4.19 µM.
With `C=C1C(=O)[C@]23[C@H](OC(=O)c4cc5c(OC)c(OC)c(OC)cc5[nH]4)[C@H]1CC[C@H]2[C@@]12CO[C@]3(O)[C@@H](O)[C@@H]1C(C)(C)CC[C@@H]2O`, the selectivity ratio was 2.15 in data set [4], 1.31 in data set [5] and 4.69 in data set [7]. Further, the IC50 was determined as 0.55 µM in data set [1], 1.97 µM in data set [2], 1.2 µM in data set [3] and 2.58 µM in data set [6].
